PMI act – activators of human PMI, primary screen, biochemical, fluorescence intensity, near-Km mannose 6-phosphate; actives 0.005% (n = 190,000); activation factor at 20 µM; purified human PMI, coupled resazurin fluorescence, 20 min; stronger effect = higher value; 1 = vehicle control, 0 substrate-free wells; Mannose-6-phosphate isomerase (Homo sapiens), P34949;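 active means activation factor of 2 or more at 20 µM, relative to plate controls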
TNAP act hi DEA – TNAP activators at high phosphate acceptor level, primary screen, biochemical, luminescence, uHTS | Alkaline phosphatase, tissue-nonspecific isozyme (Homo sapiens), P05186 | purified TNAP, CDP-star luminescence, 1 M DEA, 30 min; stronger effect = higher value; 0 = EDTA background, 1 = DMSO-only activity | activation factor at 20 µM | 200,000 tested, under 10 active;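 active means activation factor at least 2 at 20 µM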
Target sequence (P05186 whole entry, looked up): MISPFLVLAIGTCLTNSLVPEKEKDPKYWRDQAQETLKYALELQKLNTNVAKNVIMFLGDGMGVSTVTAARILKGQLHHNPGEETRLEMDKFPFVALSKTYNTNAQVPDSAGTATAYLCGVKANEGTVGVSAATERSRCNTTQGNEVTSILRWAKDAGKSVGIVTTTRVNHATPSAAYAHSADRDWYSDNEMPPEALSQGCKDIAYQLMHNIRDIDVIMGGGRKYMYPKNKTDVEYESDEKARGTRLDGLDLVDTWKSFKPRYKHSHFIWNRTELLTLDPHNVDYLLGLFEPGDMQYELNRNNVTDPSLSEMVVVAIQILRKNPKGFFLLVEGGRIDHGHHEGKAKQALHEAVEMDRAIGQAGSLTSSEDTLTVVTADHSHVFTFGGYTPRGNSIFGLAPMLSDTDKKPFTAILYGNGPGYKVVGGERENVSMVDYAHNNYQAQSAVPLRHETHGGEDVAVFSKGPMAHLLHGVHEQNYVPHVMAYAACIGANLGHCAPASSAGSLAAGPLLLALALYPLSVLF
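Measured by: Luminescent substrate turnover signal | Test system: Human TNAP | Input: TNAP 1/800 final | Dosing: 20 µM single point | Schedule: 30 min, room temperature | Controls: EDTA wells as negative control, DMSO wells as positive control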
TNAP inh hi DEA – human TNAP enzyme inhibitors, primary screen, biochemical, luminescent, high phosphate acceptor level, uHTS | Alkaline phosphatase, tissue-nonspecific isozyme (Homo sapiens), P05186 | purified TNAP, CDP-star luminescence, 1 M DEA | inhibition, % at 20 µM | actives 0.03% (n = 200,000);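 active means over 50% inhibition of tissue-nonspecific alkaline phosphatase at 20 µM in the single-dose screen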
TNAP inh no acc – human TNAP enzyme inhibitors, primary screen, biochemical, luminescent, no phosphate acceptor, uHTS. Alkaline phosphatase, tissue-nonspecific isozyme (Homo sapiens), P05186. purified TNAP, CDP-star luminescence, 30 min. inhibition, % at 20 µM. actives 0.26% (n = 200,000). AID 1012, 2008;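 active means tissue-nonspecific alkaline phosphatase inhibition above about 50% at 20 µM in the single-dose screen, limit read from the data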
PMI act satM6P – human PMI activators, high substrate, primary screen, biochemical, fluorescence intensity, near-saturating mannose 6-phosphate; activation factor at 20 µM; Mannose-6-phosphate isomerase (Homo sapiens), P34949; coupled PMI enzyme assay, resazurin fluorescence, 20 min; stronger effect = higher value; 1 = untreated enzyme, 0 = substrate-free blank; AID 1216, 2008; actives 0.34% (n = 190,000);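 active means activation factor of 2 or more at 20 µM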
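Test system – human PMI in coupled enzyme assay · Timing – 20 min incubation at room temperature · Detection – Diaphorase-driven resazurin-to-resorufin fluorescence, excitation 544, emission 590 nm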
Of the large screens only hits and unclear results are named; the others gave an inactive call. An excerpt weighted towards active compounds, which were near 0.62% of everything screened.

CCc1[nH]c(=S)c(C#N)c2c1CCCC2	PMI act satM6P 2.2
COc1cc(OC)cc(-c2cc(NC(C)=O)n[nH]2)c1	none
CCOC(=O)NC(=O)C(=CNc1ccc(C)cc1)C(=O)NC(=O)OCC	none
O=C(O)c1cccc(N/N=C/c2cccnc2)c1	PMI act 2, PMI act satM6P 2.5
COc1cc(OC)c2c(c1)C(=O)OC2	none
NS(=O)(=O)c1ccc(NC(=O)COC(=O)c2cnccn2)cc1	none
CC(C)(C)c1cc[n+](CC(=O)Nc2cc(C(F)(F)F)ccc2N2CCOCC2)cc1	none
O=C(/C=C/c1ccc(O)c(O)c1)c1ccc(S(=O)(=O)N2CCCCCC2)cc1	TNAP inh no acc 57
COc1ccc(N/N=C(/N=Nc2nc(C)cc(=O)[nH]2)c2ccccc2)cc1	PMI act satM6P 2.3
Cc1cc(C)c2c(N)c(C(=O)N3CCc4ccccc4C3)sc2n1	PMI act satM6P 2
Cc1ccc(-c2cc(C(=O)N/N=C/c3ccco3)[nH]n2)cc1	TNAP inh no acc 87
Nc1[nH]nc2nc3ccccc3cc12	PMI act satM6P 2.2
C=CCn1c(Br)nc2c1c(=O)[nH]c(=O)n2C	none
CCOc1ccc(-c2cc(C)n3nc(C(N)=O)cc3n2)cc1	none
C/C(=N\NC(=O)c1cccc([N+](=O)[O-])c1)c1ccncc1	none
O=C1c2c(O)cc(O)cc2O[C@H](c2ccc(O)c(O)c2)[C@@H]1O	TNAP inh no acc 70
Cc1cccc2nc(COc3ccc(Cl)c4cccnc34)cn12	none
O=C(CCl)Nc1cn(-c2ccccc2)nc1-c1ccc(F)cc1	none
Cc1nn(-c2cccc(C(F)(F)F)c2)c(Cl)c1/C=N/Nc1cccc(C(=O)O)c1	PMI act satM6P 2.5
COc1cc(/C=C2\SC(=S)N(Nc3ccccc3)C2=O)ccc1O	TNAP inh hi DEA 55.0
Cc1ccc(NS(=O)(=O)c2cc([N+](=O)[O-])ccc2NNC(=S)Nc2cccc(Cl)c2)c(C)c1	TNAP inh hi DEA 57.8
COc1cc(C2C(C#N)=C(N)Oc3n[nH]c(-c4cccs4)c32)cc(OC)c1O (centres undefined)	TNAP inh no acc 53.8
COc1ccc(-c2nc(-c3cccc([N+](=O)[O-])c3O)cc(=O)o2)cc1OC	none
COc1ccc(-c2nc(SCc3ccccc3)n(S(C)(=O)=O)n2)cc1	TNAP inh no acc 62
CCCOC1CCCN(C(=O)CCc2nnc(CCCCc3ccccc3)o2)C1 (centres undefined)	none
COc1cccc(/C=N/NC(=O)c2cc(C34CC5CC(CC(C5)C3)C4)[nH]n2)c1	TNAP inh no acc 86
O=C(O)c1cccc(N/N=C/c2ccc(-c3ccccc3)cc2)c1	PMI act satM6P 2.7
CCc1cc(/C(Cc2ccccn2)=N\Nc2ccccc2)c(O)cc1O	PMI act satM6P 2.1
COc1ccc(/C=N/NC(=O)c2cc(C34CC5CC(CC(C5)C3)C4)[nH]n2)cc1O	TNAP inh no acc 93.8
Cc1nn(-c2ccccc2Cl)c(Cl)c1/C=N/Nc1cccc(C(=O)O)c1	none
CC(C(=O)NCc1ccccn1)c1ccc([N+](=O)[O-])cc1 (centres undefined)	none
CC(=O)c1cccc(NC(=O)COC(=O)c2n[nH]c3ccccc23)c1	none
O=c1oc2ccccc2cc1-c1ccccc1	none
O=C(CN1C(=O)NC2(CCSC2)C1=O)N1CCN(c2ccc(F)cc2)CC1 (centres undefined)	PMI act satM6P 2.1
O=C(c1ccccc1)c1c[nH]c(C(=O)NCc2cccnc2)c1	none
COc1ccc(C2=NN(c3ccccc3)C(=O)/C2=C\c2ccc(O)c(OC)c2)cc1	TNAP inh no acc 50.1
CCC(C)(C)C1CCC(=NNC(=S)Nc2ccccc2)CC1 (centres undefined)	PMI act satM6P 2.3
COC(=O)c1ccc2c(c1)C(=O)/C(=C/c1ccc(O)cc1)O2	TNAP inh hi DEA 55.0
CCOC(=O)C1(C)/C(=N/Nc2ccccc2)C(=O)C(=O)N1c1ccccc1 (centres undefined)	PMI act satM6P 2.1
COc1cc2c(=O)n(CCCC(=O)NCC3CCCO3)c(=O)n(CC(=O)c3ccc(F)cc3)c2cc1OC (centres undefined)	none
COc1cc(C(=O)Nc2cc(-c3ccccc3)[nH]n2)cc(OC)c1OC	TNAP inh no acc 63
COC(=O)c1cc(-c2c[nH]c3ccccc23)n[nH]1	TNAP inh no acc 89
CCc1ccc(/C=C2\Oc3cc(OS(C)(=O)=O)ccc3C2=O)cc1	none
COc1cccc(-c2cc(N3C(=O)Nc4ccccc4N3O)n[nH]2)c1	none
CCn1ccc2cc(OC)ccc2c1=S	PMI act satM6P 2
O=C(NCC(=O)N1CC(O)CC1C(=O)N1CC(O)CC1C(=O)OCc1ccccc1)OCc1ccccc1 (centres undefined)	none
COc1ccc(-c2[nH]ncc2CNCCn2cccn2)c(F)c1	TNAP inh no acc 85
Clc1ccc(N/N=C/c2cccnc2)cc1	PMI act satM6P 2.4
Cc1ncc(C[n+]2csc(CCOC(=O)CC34CC5CC(CC(C5)C3)C4)c2C)c(N)n1	none
CN1C(=S)N(c2cccnc2)C(=O)/C1=C\c1ccc(N(C)C)cc1	TNAP inh no acc 52
O=C(O)c1cccc(N/N=C/c2ccc(F)c(F)c2)c1	PMI act satM6P 2.3
COc1cc(/C=C2/SC(=S)N(CC3CCCO3)C2=O)ccc1O (centres undefined)	TNAP inh hi DEA 55.8
COc1cccc(C(=O)N2CCN(Cc3cn[nH]c3-c3ccc(F)cc3F)CC2)c1	TNAP inh no acc 64.8
CCCN(C(=O)CCl)C1=CCCCC1	none
CCc1c(C)[nH]c2nc3ccccc3n2c1=O	TNAP inh no acc 51.1
CCNC(=O)Nc1ccc(-n2nc(C)c(C(=O)OCC)c2C)nc1	none
Cc1cc(C)n(CCN(C)Cc2cn[nH]c2-c2ccc(F)cc2F)n1	none
c1ccc(-c2csc(Nc3ncccn3)n2)cc1	none
O=C(c1n[nH]c2ccccc12)N1CCCCC1	TNAP inh no acc 82
COC(=O)c1c(NC(=O)CN2CCC3(O)CCCCC3C2c2ccc(OC)cc2OC)sc(C)c1C (centres undefined)	none
COC(=O)c1ccc([C@@H]2C[C@H]3CN(Cc4cccnc4)C(=O)[C@]34CCCN24)cc1	none
O=C(N/N=C/c1ccco1)c1cc(-c2cccc3ccccc23)n[nH]1	none
Cc1nnc2c3ccccc3c(Cl)nn12	none
CCOC(=O)Cn1cnc2c(cnn2-c2ccc(Cl)cc2)c1=O	none
O=S(NCc1ccco1)C12CC3CC(CC(C3)C1)C2 (centres undefined)	PMI act satM6P 2
Cc1cc(C)nc(/N=C(\N)Nc2ccccc2-c2ccccc2)n1	none
CCC(=O)n1nc(-c2ccc(Cl)cc2)nc1N	TNAP inh no acc 58.7
